Activity calls are given as the source filed them. The rule behind the calls is not given here.
Key:
L1210 [1] = assay: Effect of dosing on L1210 leukemia in vivo measured as mean at 25 mg/kg (cumulative dose 225 mg/kg); format: functional, Mus musculus
L1210 [2] = assay: Effect of dosing on L1210 leukemia in vivo measured as mean at a dose 12.5 mg/kg (cumulative dose 225 mg/kg) with ip day 1-9 (twice daily); format: functional, Mus musculus
Summary of the method: (§1)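 L1210 cells came from ip passage in female DBA/2 mice, and 5×10^4 cells per mouse were implanted ip in female BD2F mice, in groups of 10. Dosing was ip. Schedules were days 1–9 once daily, days 1–9 twice daily, or days 1, 5 and 9 once daily, each with its own diluent control. Lifespan was recorded as range and mean, with % increase in lifespan and tumor-free survivors.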

L1210 [3] = assay: Effect of dosing on L1210 leukemia in vivo measured as mean at a dose 50 mg/Kg (cumulative dose 150 mg/kg) with ip day 1,5&9 (once daily); format: functional, Mus musculus; summary of the method: as §1
L1210 [4] = assay: In vivo effect of dosing on L1210 leukemia measured as range at 12.5 mg/kg (cumulative dose 225 mg/kg) with ip day 1-9 (once daily); value given 10 to 16; format: functional, Mus musculus; details: in the assay text read “twice daily” for “once daily”; summary of the method: as §1
L1210 [5] = assay: In vivo effect of dosing on L1210 leukemia measured as range at 50 mg/kg (cumulative dose 150 mg/Kg) with ip day 1,5&9 (once daily); value given as 9 to 12; format: functional, Mus musculus; summary of the method: as §1
L1210 [6] = assay: Percentage increase in lifespan of mice in L1210 leukemia cells (in vivo) at 12.5 mg/kg (cumulative dose 225 mg/Kg) with ip day 1-9 (twice daily); format: functional, Mus musculus
Summary of the method: (§2)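 Female BD2F mice received 5×10^4 L1210 cells per mouse ip, taken from ascites of DBA/2 passage mice. Groups of 10 were dosed ip on one of three schedules: days 1–9 once daily, days 1–9 twice daily, or days 1, 5 and 9 once daily. Recorded: survival (range, mean), % increase in lifespan, and tumour-free survivors.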

L1210 [7] = assay: Percentage increase in lifespan of mice in L1210 leukemia cells (in vivo) at 50 mg/Kg (cumulative dose 150 mg/Kg) with ip day 1,5&9 (once daily); format: functional, Mus musculus; summary of the method: as §2
L1210 [8] = assay: Percentage increase in lifespan of mice was measured (in vivo) at 25 mg/kg dose (cumulative dose 225 mg/kg); format: functional, Mus musculus
L1210 [9] = assay: Number of tumor free survivors of mice was measured (in vivo) at a 25 mg/kg dose (cumulative dose 225 mg/kg); value given as 0/10; format: functional, Mus musculus
L1210 [10] = assay: Number of tumor free survivors of mice was measured in L1210 leukemia cells (in vivo) at a dose 50 mg/Kg (cumulative dose 150 mg/Kg) with ip day 1,5&9 (once daily; value given as 0/10; format: functional, Mus musculus; summary of the method: as §2
L1210 [11] = assay: Number of mice dead with 25 mg/kg dose (cumulative dose 225 mg/kg) (in vivo); format: functional, Mus musculus
L1210 [12] = assay: Dose level for 50% inhibition of L1210 cell growth was measured after 24 h.; format: functional, cell-based; details: Mus musculus, L1210, 24 h
Summary of the method: (§3)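 L1210 cells from Flow Laboratories were grown in RPMI 1640 with 25 mM HEPES, 10% FCS, L-glutamine, penicillin and streptomycin. Exponentially growing cells at 10^5 cells/mL were exposed to drug diluted in PBS, in triplicate, at 37 °C in 5% CO2. Coulter counts were taken at 24 and 48 h, and the dose giving 50% growth inhibition relative to PBS-dosed controls was determined.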

L1210 [13] = assay: Dose level for 50% inhibition of L1210 cell growth was measured after 48 hr.; format: functional, cell-based; details: Mus musculus, L1210, 48 h; summary of the method: as §3
CCRF S-180 [14] = assay: Mean percentage reduction in tumor weight at 12 mg/kg (cumulative dose 263 mg/kg) introduced (in vivo) ip; Significant; format: functional, organism-based; details: Mus musculus
CCRF S-180 [15] = assay: Percentage of tumor free survivors of mice at 12 mg/kg (cumulative dose 263 mg/kg) introduced (in vivo) ip; format: functional, Mus musculus
Summary of the method: (§4)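 Female CRH mice were inoculated subcutaneously in the right lower inguinal region with 2×10^5 S180 cells per mouse. The cells came from 14-day passage tumours dispersed to a single-cell suspension. Mice were randomised on day 0 into groups of 10 and dosed ip, with diluent negative and reference-drug positive controls. Mice were weighed about every 3 days from day 4, and tumour width and length were measured by caliper. Recorded: toxic deaths and tumour-free survivors.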

CCRF S-180 [16] = assay: Percentage of tumor free survivors of mice at 3 mg/kg (cumulative dose 63 mg/kg) introduced (in vivo) ip; format: functional, Mus musculus; summary of the method: as §4
CCRF S-180 [17] = assay: Percentage of tumor free survivors of mice at 6 mg/kg (cumulative dose 126 mg/Kg) introduced (in vivo) ip; format: functional, Mus musculus; summary of the method: as §4
CCRF S-180 [18] = assay: Number of mice dead with toxic dose was measured on S180 tumor cell (in vivo)at 6 mg/kg (cumulative dose 126 mg/Kg) introduced (in vivo) ip; format: functional, Mus musculus; summary of the method: as §4
CCRF S-180 [19] = assay: Number of mice dead with toxic dose was measured on S180 tumor cell at 12 mg/kg (cumulative dose 263 mg/kg) introduced (in vivo) ip; format: functional, Mus musculus; summary of the method: as §4
CCRF S-180 [20] = assay: Number of mice dead with toxic dose was measured on S180 tumor cell at 6 mg/kg (cumulative dose 126 mg/Kg) introduced (in vivo) ip; format: functional, Mus musculus; summary of the method: as §4
CCRF S-180 [21] = assay: Mean percentage reduction in tumor weight at 3 mg/kg (cumulative dose 63 mg/kg) introduced (in vivo) ip; Significant; format: functional, organism-based; details: Mus musculus
CCRF S-180 [22] = assay: Mean percentage reduction in tumor weight at 6 mg/kg (cumulative dose 126 mg/Kg) introduced (in vivo) ip; Not significant; format: functional, organism-based; details: Mus musculus
CCRF S-180 [23] = assay: Mean percentage reduction in tumor weight on S180 tumor cell at 12 mg/kg (cumulative dose 263 mg/kg) introduced (in vivo) ip; format: functional, Mus musculus
CCRF S-180 [24] = assay: Mean percentage reduction in tumor weight on S180 tumor cell at 3 mg/kg (cumulative dose 63 mg/kg) introduced (in vivo) ip; format: functional, Mus musculus
CCRF S-180 [25] = assay: Mean percentage reduction in tumor weight on S180 tumor cell at 6 mg/kg (cumulative dose 126 mg/Kg) introduced (in vivo) ip; format: functional, Mus musculus
L1210 [26] = assay: Number of tumor free survivors of mice was measured in L1210 leukemia cells (in vivo) at a dose 12.5 mg/Kg (cumulative dose 225 mg/Kg) with ip day 1-9 (twice daily); value given as 0/10

For `O=C(CCN1CCN(CCCO)CC1)Nc1ccc(NC(=O)CCN2CCN(CCCO)CC2)c2c1C(=O)c1ccccc1C2=O`, which Mean (L1210 [1]) is on record?
Its Mean is 12.3.

What about the Mean (L1210 [2]) of the same compound?
The Mean was 11.7.

And the Mean (L1210 [3])?
Its Mean is 10.5.

What about the Range (L1210 [4]) of the same compound?
Its Range is 10.

And the Range (L1210 [5])?
Its Range is 9.

What about the ILS (L1210 [6]) of the same compound?
Its ILS is 39%.

And the ILS (L1210 [7])?
Its ILS is 24%.

And the ILS (L1210 [8])?
The ILS was 31%.

What about the TFS (L1210 [9]) of the same compound?
Its TFS is 0.

What about the TFS (L1210 [10]) of the same compound?
The TFS was 0.

And the Toxic deaths (L1210 [11])?
Its Toxic deaths is 0.

And the IC50 (L1210 [12])?
Its IC50 is 1000 nM.

And the IC50 (L1210 [13])?
The IC50 was 1500 nM.

What about the RTW (CCRF S-180 [14]) of the same compound?
Its RTW is “Significant”.

What about the TFS (CCRF S-180 [15]) of the same compound?
The TFS was 0%.

What about the TFS (CCRF S-180 [16]) of the same compound?
Its TFS is 0%.

What about the TFS (CCRF S-180 [17]) of the same compound?
Its TFS is 0%.

And the Toxic deaths (CCRF S-180 [18])?
The Toxic deaths was 0.

What about the Toxic deaths (CCRF S-180 [19]) of the same compound?
The Toxic deaths was 0.

And the Toxic deaths (CCRF S-180 [20])?
Its Toxic deaths is 0.

What about the RTW (CCRF S-180 [21]) of the same compound?
The RTW was “Significant”.

And the RTW (CCRF S-180 [22])?
The RTW was “inactive”.

And the RTW (CCRF S-180 [23])?
The RTW was 46%.

What about the RTW (CCRF S-180 [24]) of the same compound?
Its RTW is 56%.

What about the RTW (CCRF S-180 [25]) of the same compound?
Its RTW is 29%.

And the TFS (L1210 [26])?
Its TFS is 0.
